According to ChEMBL document CHEMBL1764983, “Structure-activity study to develop cationic lipid-conjugated haloperidol derivatives as a new class of anticancer therapeutics” (J Med Chem, 2011):
Activity calls are given as the source filed them. The calls are words filed in the database; no cut-off is given here.

What was measured:
MDA-MB-231 [1] = experiment: Cytotoxicity against human MDA-MB-231 cells expressing sigma receptor at 0.5 to 50 uM after 48 hrs by MTT assay; type: functional, cell-based
Summary of the method: (§1)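 MTT reduction assay. Cells grown in RPMI-1640 with 10% FBS at 37 °C, 5% CO₂, and used at 85-90% confluency. Seeded at 5000 cells/well 18-24 h ahead, then exposed continuously for 48 h in triplicate wells. Working solutions made in 10% FBS medium with DMSO ≤1%. Cells washed before MTT.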

MCF7 [2] = experiment: Cytotoxicity against human MCF7 cells expressing sigma receptor at 0.5 to 50 uM after 48 hrs by MTT assay; type: functional, cell-based; summary of the method: as §1
MCF7 [3] = experiment: Induction of apoptosis in human MCF7 cells expressing sigma receptor assessed as early apoptotic cells using annexin V/propidium iodide staining at 5 uM after 24 hrs by flow cytometry (reference value: 0.92%); type: functional
B16-F10 [4] = experiment: Induction of apoptosis in mouse B16F10 cells expressing sigma receptor assessed as early apoptotic cells using annexin V/propidium iodide staining at 5 uM after 24 hrs by flow cytometry (reference value: 0.92%); type: functional
B16-F10 [5] = experiment: Induction of apoptosis in mouse B16F10 cells expressing sigma receptor assessed as late apoptotic cells using annexin V/propidium iodide staining at 5 uM after 24 hrs by flow cytometry (reference value: 1.21%); type: functional
HEK293 [6] = experiment: Induction of apoptosis in human HEK293 cells expressing sigma receptor assessed as early apoptotic cells using annexin V/propidium iodide staining at 5 uM after 24 hrs by flow cytometry (reference value: […]); type: cell-based; conditions: hek293, 24 h
B16-F10 [7] = experiment: Induction of apoptosis in mouse B16F10 cells expressing sigma receptor assessed as viable cells using annexin V/propidium iodide staining at 5 uM after 24 hrs by flow cytometry (reference value: 98.30%); type: functional
HEK293 [8] = experiment: Induction of apoptosis in human HEK293 cells expressing sigma receptor assessed as necrotic cells using annexin V/propidium iodide staining at 5 uM after 24 hrs by flow cytometry (reference value: 0.06%); type: cell-based; conditions: hek293, 24 h
[9] = Induction of apoptosis in against african green monkey COS1 cells expressing sigma receptor assessed as viable cells using annexin V/propidium iodide staining at 5 uM after 24 hrs by flow cytometry (reference value: 99.82%); type: cell-based; conditions: chlorocebus aethiops, COS-1 cells expressing sigma receptor; read-out: Activity
COS-1 [10] = experiment: Induction of apoptosis in against african green monkey COS1 cells expressing sigma receptor assessed as late apoptotic cells using annexin V/propidium iodide staining at 5 uM after 24 hrs by flow cytometry (reference value: 0.04%); type: cell-based; conditions: chlorocebus aethiops, cos-1, 24 h
HEK293 [11] = experiment: Induction of apoptosis in human HEK293 cells expressing sigma receptor assessed as late apoptotic cells using annexin V/propidium iodide staining at 5 uM after 24 hrs by flow cytometry (reference value: […]); type: cell-based; conditions: hek293, 24 h
MCF7 [12] = experiment: Induction of apoptosis in human MCF7 cells expressing sigma receptor assessed as late apoptotic cells using annexin V/propidium iodide staining at 5 uM after 24 hrs by flow cytometry (reference value: 1.48%); type: functional
B16-F10 [13] = experiment: Induction of apoptosis in mouse B16F10 cells expressing sigma receptor assessed as necrotic cells using annexin V/propidium iodide staining at 5 uM after 24 hrs by flow cytometry (reference value: 0.25%); type: functional
MCF7 [14] = experiment: Induction of apoptosis in human MCF7 cells expressing sigma receptor assessed as viable cells using annexin V/propidium iodide staining at 5 uM after 24 hrs by flow cytometry (reference value: 97.33%); type: functional
COS-1 [15] = experiment: Induction of apoptosis in against african green monkey COS1 cells expressing sigma receptor assessed as necrotic cells using annexin V/propidium iodide staining at 5 uM after 24 hrs by flow cytometry (reference value: 0.08%); type: cell-based; conditions: chlorocebus aethiops, cos-1, 24 h
[16] = Induction of apoptosis in human HEK293 cells expressing sigma receptor assessed as viable cells using annexin V/propidium iodide staining at 5 uM after 24 hrs by flow cytometry (reference value: 99.76%); type: cell-based; conditions: read-out: Activity
COS-1 [17] = experiment: Induction of apoptosis in against african green monkey COS1 cells expressing sigma receptor assessed as early apoptotic cells using annexin V/propidium iodide staining at 5 uM after 24 hrs by flow cytometry (reference value: 0.06%); type: cell-based; conditions: chlorocebus aethiops, cos-1, 24 h
MCF7 [18] = experiment: Induction of apoptosis in human MCF7 cells expressing sigma receptor assessed as necrotic cells using annexin V/propidium iodide staining at 5 uM after 24 hrs by flow cytometry (reference value: 0.27%); type: functional
COS-1 [19] = experiment: Cytotoxicity against african green monkey COS1 cells expressing sigma receptor after 48 hrs by MTT assay; type: cell-based; conditions: Chlorocebus aethiops, COS-1, 48 h; summary of the method: as §1
ZR-75-1 = experiment: Cytotoxicity against human ZR-75-1 cells expressing sigma receptor after 48 hrs by MTT assay; type: functional, cell-based; conditions: ZR-75-1, 48 h; summary of the method: as §1
B16-F10 [20] = experiment: Antitumor activity against mouse B16F10 cells expressing sigma receptor xenografted in C57BL6/J mouse assessed as tumor regression at 7.5 mg/kg, ip administered 5 times with gap 2 to 3 days; type: functional, organism-based; design: dose 7.5 mg/kg
Summary of the method: (§2)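 Male C57BL6/J mice, 6-8 weeks old, given 2 × 10⁵ B16F10 cells s.c. in the lower right abdomen. From day 11, groups of four mice received 7.5 mg/kg i.p. in PBS with 10% DMSO, five injections 2-3 days apart. Tumours measured three times a week; volume = 0.5ab². Tumours excised on day 23, cut as 10 μm cryosections, fixed and fluorometric TUNEL-stained.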

HUVEC [21] = experiment: Induction of apoptosis in HUVEC assessed as increase of Bax/Bcl-2 protein ratio at 10 uM after 24 hrs by Western blotting; type: functional, cell-based; conditions: Homo sapiens
Summary of the method: (§3)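 B16F10 cells (in RPMI) and HUVEC (passages 2-3, in EBM with bullet kit minus serum) exposed to 10 μM compound or left untreated for 24 h under charcoal-stripped serum conditions. Whole-cell lysates made in cold RIPA (pH 7.4) with phosphatase/protease inhibitors and 2 mM vanadate. SDS-PAGE gradient gel, PVDF transfer, probed for caspase 3, Bax, Bcl-2, Akt, pAkt and β-actin with HRP-chemiluminescence detection.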

B16-F10 [22] = experiment: Antitumor activity against mouse B16F10 cells expressing sigma receptor xenografted in C57BL6/J mouse assessed as increase of apoptotic region in tumor at 7.5 mg/kg, ip administered 5 times with gap 2 to 3 days by TUNEL assay; type: functional, organism-based; design: dose 7.5 mg/kg; summary of the method: as §2
HUVEC [23] = experiment: Induction of apoptosis in HUVEC assessed as phosphorylated Akt level at 10 uM after 24 hrs by Western blotting; type: functional, cell-based; conditions: Homo sapiens; summary of the method: as §3
HEK293 [24] = experiment: Cytotoxicity against human HEK293 cells expressing sigma receptor after 48 hrs by MTT assay; type: cell-based; conditions: HEK293, 48 h; summary of the method: as §1
B16-F10 [25] = experiment: Cytotoxicity against mouse B16F10 cells expressing sigma receptor after 48 hrs by MTT assay; type: functional, cell-based; conditions: B16-F10, 48 h; summary of the method: as §1
B16-F10 [26] = experiment: Induction of apoptosis in mouse B16F10 cells expressing sigma receptor assessed as increase of Bax protein expression at 10 uM after 24 hrs by Western blotting; type: functional, cell-based; summary of the method: as §3
B16-F10 [27] = experiment: Induction of apoptosis in mouse B16F10 cells expressing sigma receptor assessed as increase of Bax/Bcl-2 protein ratio at 10 uM after 24 hrs by Western blotting; type: functional, cell-based; summary of the method: as §3
MCF7 [28] = experiment: Cytotoxicity against human MCF7 cells expressing sigma receptor after 48 hrs by MTT assay; type: functional, cell-based; conditions: MCF7, 48 h; summary of the method: as §1
B16-F10 [29] = experiment: Induction of apoptosis in mouse B16F10 cells expressing sigma receptor assessed as phosphorylated Akt level at 10 uM after 24 hrs by Western blotting; type: functional, cell-based; summary of the method: as §3
MCF7 [30] = experiment: Cytotoxicity against sigma receptor depleted human MCF7 cells assessed as cell viability at 10 uM after 48 hrs by MTT assay in presence of siRNA treated for 4 hrs before compound challenge
HUVEC [31] = experiment: Induction of apoptosis in HUVEC assessed as increase of cleaved caspase 3 expression at 10 uM after 24 hrs by Western blotting; type: functional, cell-based; conditions: Homo sapiens; summary of the method: as §3
B16-F10 [32] = experiment: Induction of apoptosis in mouse B16F10 cells expressing sigma receptor assessed as decrease of Bcl-2 protein expression at 10 uM after 24 hrs by Western blotting; type: functional, cell-based; summary of the method: as §3
MDA-MB-231 [33] = experiment: Cytotoxicity against human MDA-MB-231 cells expressing sigma receptor after 48 hrs by MTT assay; type: functional, cell-based; conditions: MDA-MB-231, 48 h; summary of the method: as §1
B16-F10 [34] = experiment: Induction of apoptosis in mouse B16F10 cells expressing sigma receptor assessed as increase of cleaved caspase 3 expression at 10 uM after 24 hrs by Western blotting; type: functional, cell-based; summary of the method: as §3

Structure (SMILES)	Activity (MDA-MB-231 [1])	Activity (MCF7 [2])	Activity (MCF7 [3]) [%]	Activity (B16-F10 [4]) [%]	Activity (B16-F10 [5]) [%]	Activity (HEK293 [6]) [%]	Activity (B16-F10 [7]) [%]	Activity (HEK293 [8]) [%]	viability at 24 h, 5 µM [9] [%]	Activity (COS-1 [10]) [%]	Activity (HEK293 [11]) [%]	Activity (MCF7 [12]) [%]	Activity (B16-F10 [13]) [%]	Activity (MCF7 [14]) [%]	Activity (COS-1 [15]) [%]	viability at 24 h, 5 µM [16] [%]	Activity (COS-1 [17]) [%]	Activity (MCF7 [18]) [%]	other results
CCCCCCCCCCCC[N+](C)(CCCCCCCCCCCC)CC(=O)NCCC(=O)OC1(c2ccc(Cl)cc2)CCN(CCCC(=O)c2ccc(F)cc2)CC1	Active	Active	–	–	–	–	–	–	–	–	–	–	–	–	–	–	–	–	–
CCCCCCCCCCCCCCCC[N+](C)(CCCCCCCCCCCCCCCC)CC(=O)NCCC(=O)OC1(c2ccc(Cl)cc2)CCN(CCCC(=O)c2ccc(F)cc2)CC1	Active	Active	–	–	–	–	–	–	–	–	–	–	–	–	–	–	–	–	–
O=C(CCCN1CCC(O)(c2ccc(Cl)cc2)CC1)c1ccc(F)cc1 [HALOPERIDOL]	Active	Active	0.51	0.29	0.95	0.11	97.17	0.07	99.6	0.16	0.18	1.74	1.58	97.66	0.17	99.6	0.11	0.09	–
CCCCCCCC[N+](C)(CCCCCCCC)CC(=O)NCCC(=O)OC1(c2ccc(Cl)cc2)CCN(CCCC(=O)c2ccc(F)cc2)CC1.[Cl-]	Active	Active	5.02	4.1	53.41	0.14	41.47	0.14	99.7	0.06	0.15	33.2	1.03	47.43	0.12	99.6	0.11	14.35	IC50 (COS-1 [19]): 7000 nM; IC50 (ZR-75-1): 2500 nM; Activity (B16-F10 [20]): Active; Activity (HUVEC [21]): Active; Activity (B16-F10 [22]): Active; Activity (HUVEC [23]): Active; IC50 (HEK293 [24]): 7000 nM; IC50 (B16-F10 [25]): 2500 nM; Activity (B16-F10 [26]): Active; Activity (B16-F10 [27]): Active; IC50 (MCF7 [28]): 2500 nM; Activity (B16-F10 [29]): Active; viability at 10 µM (MCF7 [30]): 25%; Activity (HUVEC [31]): Active; Activity (B16-F10 [32]): Active; IC50 (MDA-MB-231 [33]): 2500 nM; Activity (B16-F10 [34]): Active
CCCC[N+](C)(CCCC)CC(=O)NCCC(=O)OC1(c2ccc(Cl)cc2)CCN(CCCC(=O)c2ccc(F)cc2)CC1	Active	Active	–	–	–	–	–	–	–	–	–	–	–	–	–	–	–	–	–
